The values that follow come from ChEMBL document CHEMBL4251738, “A BODIPY-Tagged Phosphono Peptide as Activity-Based Probe for Human Leukocyte Elastase” (ACS Med Chem Lett, 2018).

Active and inactive are the calls of the source. The rule behind the calls is not given here. A value given as a limit tells only on which side of the number the result lay.

Assay [1] concerns the target T1, Neutrophil elastase (Homo sapiens) (UniProt P08246).
T1 sequence (whole entry): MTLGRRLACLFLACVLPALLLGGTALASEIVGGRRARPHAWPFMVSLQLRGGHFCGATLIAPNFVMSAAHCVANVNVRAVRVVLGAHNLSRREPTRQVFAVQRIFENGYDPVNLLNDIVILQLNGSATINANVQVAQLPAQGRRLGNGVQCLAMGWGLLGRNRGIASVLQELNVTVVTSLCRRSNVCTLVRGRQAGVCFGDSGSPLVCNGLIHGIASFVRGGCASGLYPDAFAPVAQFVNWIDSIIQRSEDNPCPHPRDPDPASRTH
The assay can be described thus: Irreversible inhibition of human leukocyte elastase assessed as ratio of Kinact to Ki using MeO-Suc-Ala-Ala-Pro-Val-pNA as substrate incubated over 60 mins by spectrophotometric method. In short, it runs like this: (§1)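 From substrate-consumption progress curves, kobs values (means of duplicates) were plotted against inhibitor concentration. kinac/Ki was derived by linear regression as kinac/Ki = kobs/[I](1 + [S]/Km) + d, where d is an offset. SEM is from that regression.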

The target of assay [2] is T2, Pancreatic elastase (Sus scrofa) (UniProt P08419+P00772). The assay can be described thus: Inhibition of porcine pancreatic elastase assessed as ratio of Kinact to Ki using MeO-Suc-Ala-Ala-Pro-Val-pNA as substrate incubated over 60 mins by spectrophotometric method. The format is protein assay. The procedure, abridged: as §1
For assay [3], the species on record is Bos taurus. As to the kind of experiment: Inhibition of bovine chymotrypsin assessed as ratio of Kinact to Ki using Suc-Ala-Ala-Pro-Phe-pNA as substrate incubated over 60 mins by spectrophotometric method. In short, it runs like this:
as §1

Assay [4] concerns the target Coagulation factor X (Bos taurus) (UniProt P00743). As to the kind of experiment: Inhibition of bovine factor 10a assessed as product formation at 1 uM using Boc-Ile-Glu-Gly-Arg-AMC as substrate incubated over 60 mins by fluorimetric method. In short, it runs like this:
(§2)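 Single-point test at 1 μM inhibitor, run in duplicate. Product formation was followed over 60 min. More than 90% product formation after 60 min was scored as no inhibition.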

Assay [5] has as its target Prothrombin (Homo sapiens) (UniProt P00734). As to the kind of experiment: Inhibition of human thrombin assessed as product formation at 1 uM using Z-Gly-Gly-Arg-AMC as substrate incubated over 60 mins by fluorimetric method. In short, it runs like this:
as §2

The species entered for assay [6] is Bos taurus. As to the kind of experiment: Inhibition of bovine trypsin assessed as product formation at 1 uM using Suc-Ala-Ala-Pro-Arg-pNA as substrate incubated over 60 mins by spectrophotometric method. In short, it runs like this:
as §2

For assay [7], the target named is Cathepsin B (Homo sapiens) (UniProt P07858). As to the kind of experiment: Inhibition of human cathepsin B assessed as product formation at 1 uM using Z-Arg-Arg-pNA as substrate incubated over 60 mins by spectrophotometric method. The procedure, abridged: as §2
Assay [8] addresses Procathepsin L (Homo sapiens) (UniProt P07711). The assay can be described thus: Inhibition of human cathepsin L assessed as product formation at 1 uM using Z-Phe-Arg-pNA as substrate incubated over 60 mins by spectrophotometric method. The procedure, abridged:
as §2

Assay [9] deals with T1, Neutrophil elastase (Homo sapiens). As to the kind of experiment: Irreversible inhibition of human leukocyte elastase at 50 nM using MeO-Suc-Ala-Ala-Pro-Val-pNA as substrate incubated for 30 mins followed by substrate addition.
The target is the same in assay [10]. The assay can be described thus: Binding affinity to human leukocyte elastase at 2.5 uM after 20 mins by in gel fluorescence detection based SDS-PAGE analysis. In short, it runs like this: (§3)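 Varying amounts of HLE were incubated with 2.5 μM fluorescent probe and then run on SDS-PAGE. Labeled HLE was read by in-gel fluorescence as bands at about 29 kDa. The same gel was then stained with Coomassie.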

The target is the same in assay [11]. As to the kind of experiment: Binding affinity to human leukocyte elastase at 160 ng after 20 mins by in gel fluorescence detection based SDS-PAGE analysis. In short, it runs like this: as §3
The target is the same in assay [12]. The assay can be described thus: Binding affinity to human leukocyte elastase at 2.5 uM after 20 mins by Coomassie brilliant blue G-250 staining based assay. The procedure, abridged: as §3
For assay [13] the target is unchanged. The assay can be described thus: Binding affinity to human leukocyte elastase at 2.5 uM incubated for 20 mins followed by HEK cell lysate addition by in gel fluorescence detection based SDS-PAGE analysis. In short, it runs like this: (§4)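 HLE (600 ng) was incubated with 2.5 μM probe for 20 min. HEK cell lysate (9 μg) was added either before or after that incubation. Lysate alone and HLE alone were run as reference lanes. Samples went on SDS-PAGE, read by in-gel fluorescence and then by Coomassie staining.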

For assay [14] the target is unchanged. As to the kind of experiment: Binding affinity to human leukocyte elastase at 2.5 uM incubated for 20 mins post HEK cell lysate addition by in gel fluorescence detection based SDS-PAGE analysis. In short, it runs like this: as §4
Assay [15] shares this target. The assay can be described thus: Binding affinity to human leukocyte elastase at 2.5 uM incubated for 20 mins followed by HEK cell lysate addition by Coomassie brilliant blue G-250 staining based assay. In short, it runs like this:
as §4

Assay [16] shares this target. As to the kind of experiment: Binding affinity to human leukocyte elastase at 2.5 uM incubated for 20 mins post HEK cell lysate addition by Coomassie brilliant blue G-250 staining based assay. In short, it runs like this:
as §4

Assay [17] shares this target. As to the kind of experiment: Inhibition of human leukocyte elastase at 2.5 uM preincubated with sivelestat for 5 mins followed by compound addition measured after 20 mins in presence of sivelestat by in gel fluorescence detection based SDS-PAGE analysis. The procedure, abridged: (§5)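 It was then incubated with 2.5 μM probe. Samples were resolved by SDS-PAGE, read by in-gel fluorescence and then by Coomassie staining.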

For assay [18] the target is unchanged. The assay can be described thus: Inhibition of human leukocyte elastase at 2.5 uM preincubated with sivelestat for 5 mins followed by compound addition measured after 20 mins in presence of sivelestat by Coomassie brilliant blue G-250 staining based assay. In short, it runs like this:
as §5

For assay [19] the target is unchanged. The assay can be described thus: Irreversible inhibition of human leukocyte elastase assessed as ratio of Kinact to Ki using MeO-Suc-Ala-Ala-Pro-Val-pNA as substrate by spectrophotometric method. Particulars: TDE = time-dependent effect. The procedure, abridged:
as §1

Assay [20] concerns the target T2, Pancreatic elastase (Sus scrofa). As to the kind of experiment: Inhibition of porcine pancreatic elastase assessed as product formation at 1 uM using MeO-Suc-Ala-Ala-Pro-Val-pNA as substrate incubated over 60 mins by spectrophotometric method. Type of assay: protein assay. In short, it runs like this:
as §2

The species named for assay [21] is Bos taurus. As to the kind of experiment: Inhibition of bovine chymotrypsin assessed as product formation at 1 uM using Suc-Ala-Ala-Pro-Phe-pNA as substrate incubated over 60 mins by spectrophotometric method. In short, it runs like this:
as §2

The target in assay [22] is T1, Neutrophil elastase (Homo sapiens). The assay can be described thus: Irreversible inhibition of human leukocyte elastase at 20 nM using MeO-Suc-Ala-Ala-Pro-Val-pNA as substrate incubated for 30 mins followed by substrate addition.

Coagulation factor X (Bos taurus), sequence (P00743 41-180 limits assumed): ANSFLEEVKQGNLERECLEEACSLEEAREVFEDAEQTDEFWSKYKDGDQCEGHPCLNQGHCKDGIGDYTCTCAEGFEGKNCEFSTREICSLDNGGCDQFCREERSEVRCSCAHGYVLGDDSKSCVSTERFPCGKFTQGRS
Coagulation factor X (Bos taurus), sequence (P00743 234-492 limits assumed): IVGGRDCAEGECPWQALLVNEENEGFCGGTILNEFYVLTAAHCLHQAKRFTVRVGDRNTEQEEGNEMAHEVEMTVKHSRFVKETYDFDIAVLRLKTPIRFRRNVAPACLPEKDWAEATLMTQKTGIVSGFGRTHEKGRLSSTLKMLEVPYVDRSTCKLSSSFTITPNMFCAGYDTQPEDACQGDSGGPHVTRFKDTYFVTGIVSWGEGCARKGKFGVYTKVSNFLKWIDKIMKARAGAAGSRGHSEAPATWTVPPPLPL
Procathepsin L (Homo sapiens), sequence (P07711 114-333 limits assumed): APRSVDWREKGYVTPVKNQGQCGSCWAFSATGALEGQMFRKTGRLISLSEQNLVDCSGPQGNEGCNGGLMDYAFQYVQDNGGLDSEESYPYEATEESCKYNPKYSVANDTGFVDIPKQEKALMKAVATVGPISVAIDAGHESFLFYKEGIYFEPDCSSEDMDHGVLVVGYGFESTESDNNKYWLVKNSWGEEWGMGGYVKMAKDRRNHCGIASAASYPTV

Regarding `CC(C)(C)C(=O)Oc1ccc(S(=O)(=O)Nc2ccccc2C(=O)NCC(=O)O)cc1`, the inhibition result in assay [1] is “Dose-dependent effect”.

`CSc1ccc(OP(=O)(Oc2ccc(SC)cc2)[C@@H](NC(=O)[C@@H]2CCCN2C(=O)[C@@H](NC(=O)Cn2cc(-c3ccc(C4=C5C(C)=CC(C)=[N+]5[B-](F)(F)n5c(C)cc(C)c54)cc3)nn2)C(C)C)C(C)C)cc1`: the Ratio in assay [1] turned out to be 88400 M⁻¹ s⁻¹; in assay [2] it was 1440 M⁻¹ s⁻¹; in the assay listed under Bos taurus [3] it was 565 M⁻¹ s⁻¹. Besides, the inhibition (in [4]; in assay [5]; in the assay filed under Bos taurus [6]; in [7]; in assay [8]) was more than 90% each time. Moreover, the inhibition entry in assay [9] was “Active”. The result in assay [10], in [11], in assay [12], in assay [13], in assay [14] and in assay [15] was Active. The result in [16] was Active. In addition, the inhibition entry in [17] and in [18] was “inactive” throughout.

`CSc1ccc(OP(=O)(Oc2ccc(SC)cc2)[C@H](NC(=O)[C@@H]2CCCN2C(=O)[C@@H](NC(=O)OC(C)(C)C)C(C)C)C(C)C)cc1`: the inhibition entry in [19] is “Tde”; in assay [4] it was more than 90%; in assay [5], more than 90%; in the assay listed under Bos taurus [6], more than 90%; in assay [7], more than 90%; in assay [8] it was more than 90%. Further, the inhibition (in [20]; in the assay filed under Bos taurus [21]) was more than 90% in each case. Moreover, the Ratio in [1] stood at 1000 M⁻¹ s⁻¹.

With `CSc1ccc(OP(=O)(Oc2ccc(SC)cc2)[C@@H](NC(=O)[C@@H]2CCCN2C(=O)[C@@H](NC(=O)OC(C)(C)C)C(C)C)C(C)C)cc1`, the inhibition result in [19] was “Tde”; in assay [4], more than 90%; in [5] it was more than 90%; in the assay filed under Bos taurus [6], more than 90%; in [7], more than 90%; in [8] it was more than 90%. Further, the inhibition in the assay filed under Bos taurus [21] was more than 90%. The Ratio in assay [1] was 399000 M⁻¹ s⁻¹; in assay [2] it was 7990 M⁻¹ s⁻¹. Further, the inhibition result in [22] was “Active”.
